Data set [1] concerns the target T1, Cytochrome P450 11B1, mitochondrial (Rattus norvegicus, UniProt P15393).
T1 sequence (P15393 whole entry): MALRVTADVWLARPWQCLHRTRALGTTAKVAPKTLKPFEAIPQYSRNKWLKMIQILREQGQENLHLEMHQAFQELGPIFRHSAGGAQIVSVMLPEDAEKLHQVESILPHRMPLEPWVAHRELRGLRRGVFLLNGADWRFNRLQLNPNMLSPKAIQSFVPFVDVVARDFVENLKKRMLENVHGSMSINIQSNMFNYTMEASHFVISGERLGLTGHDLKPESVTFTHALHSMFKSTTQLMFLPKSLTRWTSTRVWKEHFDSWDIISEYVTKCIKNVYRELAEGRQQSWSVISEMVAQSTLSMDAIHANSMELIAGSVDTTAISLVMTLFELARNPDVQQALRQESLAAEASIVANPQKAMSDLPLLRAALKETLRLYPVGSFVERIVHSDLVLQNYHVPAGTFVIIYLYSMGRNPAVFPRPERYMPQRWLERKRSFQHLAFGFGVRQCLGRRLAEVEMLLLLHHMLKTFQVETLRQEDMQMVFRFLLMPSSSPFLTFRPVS
The data set can be described thus: Inhibition of rat CYP11B1 expressed in hamster V79MZh cells using [1,2-3H]-11-deoxycorticosterone as substrate. The format is cell-based. The essentials:
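V79MZh cells expressing rat CYP11B1 were incubated with [1,2-3H]-11-deoxycorticosterone (100 nM) and inhibitor at varying concentrations. IC50 is the mean of more than three repeats.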

For data set [2], the target named is T2, Cytochrome P450 2A6 (Homo sapiens, UniProt P11509).
T2 sequence (P11509 whole entry): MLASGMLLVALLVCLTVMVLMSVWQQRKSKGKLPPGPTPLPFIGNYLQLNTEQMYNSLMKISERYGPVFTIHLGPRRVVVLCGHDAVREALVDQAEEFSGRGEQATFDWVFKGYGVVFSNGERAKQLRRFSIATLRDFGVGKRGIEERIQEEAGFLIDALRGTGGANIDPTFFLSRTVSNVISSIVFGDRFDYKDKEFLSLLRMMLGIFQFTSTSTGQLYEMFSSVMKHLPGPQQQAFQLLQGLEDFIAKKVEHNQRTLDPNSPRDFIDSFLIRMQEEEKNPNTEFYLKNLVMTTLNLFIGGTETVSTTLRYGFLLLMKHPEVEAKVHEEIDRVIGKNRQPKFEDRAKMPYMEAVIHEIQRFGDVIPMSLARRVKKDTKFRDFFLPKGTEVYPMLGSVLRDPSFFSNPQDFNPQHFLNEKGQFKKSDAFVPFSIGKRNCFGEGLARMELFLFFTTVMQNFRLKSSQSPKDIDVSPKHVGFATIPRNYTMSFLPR
The experiment in a line: Inhibition of CYP2A6 (unknown origin) using coumarin as substrate. Format: ADME. In outline: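 Commercial CYP2A6/coumarin inhibitor screening kit with coumarin as substrate at 3 μM, run per the kit instructions. IC50 determined.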

A short description of data set [3]: Cytotoxicity against HEK293 cells after 24 hrs. The format is cell-based. The note with it: human, read-out: LC50. In outline: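 HEK 293 cells seeded at 2 × 10⁵ cells per well; compounds added 24 h after seeding at 1% final DMSO. Living cell mass determined after 24 h incubation; LC₅₀ calculated. Doxorubicin positive control, rifampicin negative control. Mean of more than three repeats.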

Data set [4] has as its target T3, CYP17 (Homo sapiens, UniProt P05093).
T3 sequence (P05093 whole entry): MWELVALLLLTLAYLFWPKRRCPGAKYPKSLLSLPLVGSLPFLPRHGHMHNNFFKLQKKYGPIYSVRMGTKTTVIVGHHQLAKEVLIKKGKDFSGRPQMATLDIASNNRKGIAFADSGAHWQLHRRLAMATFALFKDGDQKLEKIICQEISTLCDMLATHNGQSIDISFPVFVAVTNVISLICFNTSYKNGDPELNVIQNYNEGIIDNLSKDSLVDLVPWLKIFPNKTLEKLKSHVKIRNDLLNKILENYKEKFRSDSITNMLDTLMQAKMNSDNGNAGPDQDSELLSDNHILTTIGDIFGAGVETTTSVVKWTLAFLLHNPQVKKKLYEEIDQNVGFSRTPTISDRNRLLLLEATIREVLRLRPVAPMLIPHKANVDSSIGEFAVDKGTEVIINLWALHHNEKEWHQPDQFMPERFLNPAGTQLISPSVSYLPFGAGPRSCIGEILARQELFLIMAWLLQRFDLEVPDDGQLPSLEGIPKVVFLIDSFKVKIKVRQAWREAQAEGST
The data set can be described thus: Inhibition of human CYP17 expressed in Escherichia coli co-expressing rat NADPH-P450 reductase using progesterone as substrate at 2 uM relative to control. As to conditions: probe progesterone. The essentials: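 Human CYP17 expressed in E. coli, co-expressing rat NADPH-P450 reductase. Progesterone substrate at 25 μM with NADPH cofactor. Test compound at 2 μM. Percent inhibition is the mean of at least three experiments (deviations <25%); values ≤5% are treated as not significant.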

In data set [5] the target is Cytochrome P450 3A4 (Homo sapiens, UniProt P08684). The data set can be described thus: Inhibition of CYP3A4 (unknown origin) using 7-benzyloxy trifluoromethylcoumarin as substrate. Format: ADME. In outline:
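Commercial CYP3A4/BFC inhibitor screening kit with 7-benzyloxy-trifluoromethylcoumarin as substrate at 50 μM, run per the kit instructions. IC50 determined.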

Each structure is given as a SMILES string.

The source of these data is ChEMBL document CHEMBL2417547 (J Med Chem, 2013).

Usually IC50 stands for the concentration that gives 50% inhibition. One may read the inhibition as the share of the control response that was lost under treatment. Read a high inhibition as strong suppression.

Cytochrome P450 3A4, sequence (P08684 whole entry): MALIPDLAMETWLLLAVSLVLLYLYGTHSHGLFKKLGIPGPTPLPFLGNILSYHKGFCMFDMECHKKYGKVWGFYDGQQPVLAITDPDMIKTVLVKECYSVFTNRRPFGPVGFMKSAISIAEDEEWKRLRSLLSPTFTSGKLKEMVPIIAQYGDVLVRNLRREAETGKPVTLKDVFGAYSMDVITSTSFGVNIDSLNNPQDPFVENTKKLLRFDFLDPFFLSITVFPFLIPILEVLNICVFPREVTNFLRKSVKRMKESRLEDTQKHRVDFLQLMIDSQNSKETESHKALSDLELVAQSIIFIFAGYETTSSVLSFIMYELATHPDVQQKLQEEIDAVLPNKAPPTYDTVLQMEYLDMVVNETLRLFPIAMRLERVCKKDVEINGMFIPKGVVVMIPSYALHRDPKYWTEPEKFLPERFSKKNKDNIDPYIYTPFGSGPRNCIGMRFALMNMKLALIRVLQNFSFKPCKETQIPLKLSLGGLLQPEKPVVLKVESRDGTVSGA

Consider `Cc1cncc(Cc2ccc(-c3ccccc3)nc2)c1`, for which the IC50 was found to be 2.44 µM in data set [1], 106 µM in data set [2] and 1.1 µM in data set [5]. For the same compound, the CC50 at 24 h in data set [3] was found to be 61.4 µM. Further, testing at 2 µM in data set [4] gave an inhibition of 5%.
